Assay results: ChEMBL document CHEMBL1777788, “Synthesis and in vitro antimicrobial activities of new (cyano-NNO-azoxy)pyrazole derivatives” (2011)
Values after ≈ are worked out from the molar mass of the structure shown.

Tests used:
Candida parapsilosis [1] = experiment: Antimicrobial activity against Candida parapsilosis ATCC 22019 after 48 hrs by microdilution broth method; assay type: functional; settings: Lodderomyces parapsilosis, ATCC 22019, 48 h
Summary of the method: (§1)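 Yeasts were grown overnight on Sabouraud dextrose agar at 35°C, suspended in water, and adjusted at 530 nm to McFarland 0.5 (approximately 1-5 x 10^6 CFU/ml). They were then diluted 1:100 and 1:20 in RPMI 1640 with 0.165 M MOPS and 2% glucose. Compound in DMSO was tested at ten concentrations, 0.25–256 mg/L, with incubation at 35°C. At 48 h, MIC was read spectrophotometrically as 50% turbidity reduction versus growth control.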

Candida albicans [2] = experiment: Antimicrobial activity against Candida albicans isolate 31 after 48 hrs by microdilution broth method; assay type: functional; settings: isolate 31, 48 h; summary of the method: as §1
Candida albicans [3] = experiment: Antimicrobial activity against Candida albicans isolate 41 after 48 hrs by microdilution broth method; assay type: functional; settings: isolate 41, 48 h; summary of the method: as §1
Candida albicans [4] = experiment: Antimicrobial activity against Candida albicans isolate 47 after 48 hrs by microdilution broth method; assay type: functional; settings: isolate 47, 48 h; summary of the method: as §1
Candida albicans [5] = experiment: Antimicrobial activity against Candida albicans isolate 48 after 48 hrs by microdilution broth method; assay type: functional; settings: isolate 48, 48 h; summary of the method: as §1
Pichia kudriavzevii [6] = experiment: Antimicrobial activity against Candida krusei isolate 31 after 48 hrs by microdilution broth method; assay type: functional; settings: isolate 31, 48 h; summary of the method: as §1
Pichia kudriavzevii [7] = experiment: Antimicrobial activity against Candida krusei isolate 43 after 48 hrs by microdilution broth method; assay type: functional
Pichia kudriavzevii [8] = experiment: Antimicrobial activity against Candida krusei isolate 48 after 48 hrs by microdilution broth method; assay type: functional
Candida tropicalis [9] = experiment: Antimicrobial activity against Candida tropicalis isolate 33 after 48 hrs by microdilution broth method; assay type: functional; settings: isolate 33, 48 h; summary of the method: as §1
Candida tropicalis [10] = experiment: Antimicrobial activity against Candida tropicalis isolate 11 after 48 hrs by microdilution broth method; assay type: functional; settings: isolate 11, 48 h; summary of the method: as §1
Candida tropicalis [11] = experiment: Antimicrobial activity against Candida tropicalis isolate 22 after 48 hrs by microdilution broth method; assay type: functional; settings: isolate 22, 48 h; summary of the method: as §1
Nakaseomyces glabratus [12] = experiment: Antimicrobial activity against Candida glabrata isolate 30 after 48 hrs by microdilution broth method; assay type: functional; summary of the method: as §1
Nakaseomyces glabratus [13] = experiment: Antimicrobial activity against Candida glabrata isolate 32 after 48 hrs by microdilution broth method; assay type: functional; settings: isolate 32, 48 h; summary of the method: as §1
Nakaseomyces glabratus [14] = experiment: Antimicrobial activity against Candida glabrata isolate 46 after 48 hrs by microdilution broth method; assay type: functional; summary of the method: as §1
Nakaseomyces glabratus [15] = experiment: Antimicrobial activity against Candida glabrata isolate 49 after 48 hrs by microdilution broth method; assay type: functional; summary of the method: as §1
Candida parapsilosis [16] = experiment: Antimicrobial activity against Candida parapsilosis isolate 26 after 48 hrs by microdilution broth method; assay type: functional; settings: Lodderomyces parapsilosis, isolate 26, 48 h; summary of the method: as §1
Candida parapsilosis [17] = experiment: Antimicrobial activity against Candida parapsilosis isolate 44 after 48 hrs by microdilution broth method; assay type: functional; settings: Lodderomyces parapsilosis, isolate 44, 48 h; summary of the method: as §1
Candida parapsilosis [18] = experiment: Antimicrobial activity against Candida parapsilosis isolate 19 after 48 hrs by microdilution broth method; assay type: functional; settings: Lodderomyces parapsilosis, isolate 19, 48 h; summary of the method: as §1
[19] = tested on: Cryptococcus deneoformans; experiment: Antimicrobial activity against Cryptococcus neoformans var. neoformans isolate 14 after 48 hrs by microdilution broth method; assay type: functional; settings: isolate 14, 48 h; summary of the method: as §1
[20] = tested on: Cryptococcus deneoformans; experiment: Antimicrobial activity against Cryptococcus neoformans var. neoformans isolate 27 after 48 hrs by microdilution broth method; assay type: functional; settings: isolate 27, 48 h; summary of the method: as §1
[21] = tested on: Cryptococcus deneoformans; experiment: Antimicrobial activity against Cryptococcus neoformans var. neoformans isolate 30 after 48 hrs by microdilution broth method; assay type: functional; settings: isolate 30, 48 h; summary of the method: as §1
[22] = tested on: Cryptococcus deneoformans; experiment: Antimicrobial activity against Cryptococcus neoformans var. neoformans isolate 25 after 48 hrs by microdilution broth method; assay type: functional; settings: isolate 25, 48 h; summary of the method: as §1
Pichia kudriavzevii [23] = experiment: Antimicrobial activity against Candida krusei ATCC 6258 after 48 hrs by microdilution broth method; assay type: functional; settings: ATCC 6258, 48 h
Escherichia coli = experiment: Antimicrobial activity against Escherichia coli isolate after 24 hrs by microdilution broth method
Proteus mirabilis = experiment: Antimicrobial activity against Proteus mirabilis isolate after 24 hrs by microdilution broth method
Pseudomonas aeruginosa [24] = experiment: Antimicrobial activity against Pseudomonas aeruginosa isolate 1 after 24 hrs by microdilution broth method; settings: isolate 1, 24 h
Pseudomonas aeruginosa [25] = experiment: Antimicrobial activity against Pseudomonas aeruginosa isolate 2 after 24 hrs by microdilution broth method; settings: isolate 2, 24 h
Staphylococcus aureus = experiment: Antimicrobial activity against methicillin-susceptible Staphylococcus aureus isolate after 24 hrs by microdilution broth method
Candida tropicalis [26] = experiment: Antimicrobial activity against Candida tropicalis isolate 15 after 48 hrs by microdilution broth method; assay type: functional; settings: isolate 15, 48 h; summary of the method: as §1
Candida parapsilosis [27] = experiment: Antimicrobial activity against Candida parapsilosis isolate 39 after 48 hrs by microdilution broth method; assay type: functional; settings: Lodderomyces parapsilosis, isolate 39, 48 h
Summary of the method: (§2)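 Yeasts grown overnight on Sabouraud dextrose agar at 35°C, suspended in sterile water, and adjusted to McFarland 0.5 at 530 nm (about 1-5 x 10^6 CFU/ml), then diluted 1:100 and 1:20 in RPMI 1640 with 0.165 M MOPS and 2% glucose. Compound in DMSO tested at ten concentrations, 0.25-256 mg/L, at 35°C. MIC read spectrophotometrically at 48 h as 50% turbidity reduction versus growth control.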

Candida albicans [28] = experiment: Antimicrobial activity against Candida albicans ATCC 90028 after 48 hrs by microdilution broth method; assay type: functional; settings: ATCC 90028, 48 h; summary of the method: as §2

Compound | MIC (Candida parapsilosis [1]) | MIC (Candida albicans [2]) | MIC (Candida albicans [4]) | MIC (Candida albicans [5]) | MIC (Pichia kudriavzevii [6]) | MIC (Pichia kudriavzevii [7]) | MIC (Pichia kudriavzevii [8]) | MIC (Candida tropicalis [9]) | MIC (Candida tropicalis [10]) | MIC (Candida tropicalis [11]) | MIC (Nakaseomyces glabratus [12]) | MIC (Nakaseomyces glabratus [13]) | MIC (Nakaseomyces glabratus [14]) | MIC (Nakaseomyces glabratus [15]) | MIC (Candida parapsilosis [16]) | MIC (Candida parapsilosis [18]) | MIC [19] | MIC [20] | MIC [21] | MIC [22] | other results
Cc1nn(C)c(C)c1/[N+]([O-])=N/C#N | 32 mg/L (≈ 179 µM) | 32 mg/L (≈ 179 µM) | 32 mg/L (≈ 179 µM) | 32 mg/L (≈ 179 µM) | 32 mg/L (≈ 179 µM) | 32 mg/L (≈ 179 µM) | 32 mg/L (≈ 179 µM) | 64 mg/L (≈ 357 µM) | 128 mg/L (≈ 714 µM) | 64 mg/L (≈ 357 µM) | 64 mg/L (≈ 357 µM) | 16 mg/L (≈ 89.3 µM) | 64 mg/L (≈ 357 µM) | 64 mg/L (≈ 357 µM) | 64 mg/L (≈ 357 µM) | 64 mg/L (≈ 357 µM) | 32 mg/L (≈ 179 µM) | 32 mg/L (≈ 179 µM) | 32 mg/L (≈ 179 µM) | 32 mg/L (≈ 179 µM) | MIC (Candida albicans [3]): 32 mg/L (≈ 179 µM); MIC (Candida parapsilosis [17]): 64 mg/L (≈ 357 µM); MIC (Pichia kudriavzevii [23]): 16 mg/L (≈ 89.3 µM); MIC (Escherichia coli): > 128 mg/L; MIC (Proteus mirabilis): > 128 mg/L; MIC (Pseudomonas aeruginosa [24]): > 128 mg/L; MIC (Pseudomonas aeruginosa [25]): > 128 mg/L; MIC (Staphylococcus aureus): > 128 mg/L
Cc1cc(-c2c(/[N+]([O-])=N/C#N)c(C)nn2C)no1 | > 128 mg/L | 32 mg/L (≈ 130 µM) | 128 mg/L (≈ 520 µM) | 128 mg/L (≈ 520 µM) | 32 mg/L (≈ 130 µM) | 32 mg/L (≈ 130 µM) | 32 mg/L (≈ 130 µM) | > 128 mg/L | 128 mg/L (≈ 520 µM) | > 128 mg/L | 128 mg/L (≈ 520 µM) | 16 mg/L (≈ 65 µM) | 128 mg/L (≈ 520 µM) | 64 mg/L (≈ 260 µM) | 128 mg/L (≈ 520 µM) | > 128 mg/L | 8 mg/L (≈ 32.5 µM) | 8 mg/L (≈ 32.5 µM) | 8 mg/L (≈ 32.5 µM) | 8 mg/L (≈ 32.5 µM) | MIC (Candida albicans [3]): 32 mg/L (≈ 130 µM); MIC (Candida parapsilosis [17]): 128 mg/L (≈ 520 µM); MIC (Pichia kudriavzevii [23]): 16 mg/L (≈ 65 µM); MIC (Escherichia coli): > 128 mg/L; MIC (Proteus mirabilis): > 128 mg/L; MIC (Pseudomonas aeruginosa [24]): > 128 mg/L; MIC (Pseudomonas aeruginosa [25]): > 128 mg/L; MIC (Staphylococcus aureus): > 128 mg/L
Cc1nn(C)c(-c2cccs2)c1/[N+]([O-])=N/C#N | 32 mg/L (≈ 129 µM) | 4 mg/L (≈ 16.2 µM) | 4 mg/L (≈ 16.2 µM) | 4 mg/L (≈ 16.2 µM) | 1 mg/L (≈ 4.04 µM) | 1 mg/L (≈ 4.04 µM) | 2 mg/L (≈ 8.09 µM) | 32 mg/L (≈ 129 µM) | 32 mg/L (≈ 129 µM) | 32 mg/L (≈ 129 µM) | 2 mg/L (≈ 8.09 µM) | 2 mg/L (≈ 8.09 µM) | 2 mg/L (≈ 8.09 µM) | 2 mg/L (≈ 8.09 µM) | 16 mg/L (≈ 64.7 µM) | 32 mg/L (≈ 129 µM) | 0.25 mg/L (≈ 1.01 µM) | 0.25 mg/L (≈ 1.01 µM) | 0.5 mg/L (≈ 2.02 µM) | 0.5 mg/L (≈ 2.02 µM) | MIC (Candida tropicalis [26]): 64 mg/L (≈ 259 µM); MIC (Candida parapsilosis [27]): 16 mg/L (≈ 64.7 µM); MIC (Candida albicans [28]): 4 mg/L (≈ 16.2 µM); MIC (Pichia kudriavzevii [23]): 1 mg/L (≈ 4.04 µM)
Cc1c(/[N+]([O-])=N/C#N)c(-c2ccco2)nn1C | 32 mg/L (≈ 138 µM) | 2 mg/L (≈ 8.65 µM) | 4 mg/L (≈ 17.3 µM) | 4 mg/L (≈ 17.3 µM) | 1 mg/L (≈ 4.32 µM) | 2 mg/L (≈ 8.65 µM) | 2 mg/L (≈ 8.65 µM) | 128 mg/L (≈ 554 µM) | 32 mg/L (≈ 138 µM) | 128 mg/L (≈ 554 µM) | 1 mg/L (≈ 4.32 µM) | 2 mg/L (≈ 8.65 µM) | 1 mg/L (≈ 4.32 µM) | 1 mg/L (≈ 4.32 µM) | 8 mg/L (≈ 34.6 µM) | 64 mg/L (≈ 277 µM) | 0.25 mg/L (≈ 1.08 µM) | 0.25 mg/L (≈ 1.08 µM) | 0.25 mg/L (≈ 1.08 µM) | 0.25 mg/L (≈ 1.08 µM) | MIC (Candida tropicalis [26]): 128 mg/L (≈ 554 µM); MIC (Candida parapsilosis [27]): 16 mg/L (≈ 69.2 µM); MIC (Candida albicans [28]): 1 mg/L (≈ 4.32 µM); MIC (Pichia kudriavzevii [23]): 1 mg/L (≈ 4.32 µM)
Cc1c(/[N+]([O-])=N/C(N)=O)c(-c2cccs2)nn1C | > 128 mg/L | > 128 mg/L | > 128 mg/L | > 128 mg/L | > 128 mg/L | > 128 mg/L | > 128 mg/L | > 128 mg/L | > 128 mg/L | > 128 mg/L | > 128 mg/L | > 128 mg/L | > 128 mg/L | > 128 mg/L | > 128 mg/L | > 128 mg/L | 64 mg/L (≈ 241 µM) | 64 mg/L (≈ 241 µM) | 128 mg/L (≈ 482 µM) | 128 mg/L (≈ 482 µM) | MIC (Candida tropicalis [26]): > 128 mg/L; MIC (Candida parapsilosis [27]): > 128 mg/L; MIC (Candida albicans [28]): > 128 mg/L; MIC (Pichia kudriavzevii [23]): > 128 mg/L
